Laboratory results reported in ChEMBL document CHEMBL1129034, “Novel N6-(substituted-phenylcarbamoyl)adenosine-5'-uronamides as potent agonists for A3 adenosine receptors” (J Med Chem, 1996).

Columns and labels:
[1] = target: Adenosine receptor A2a and A3 (Rattus norvegicus) (UniProt P30543+P28647); experiment: Selectivity, ratio between A2A receptor binding affinity / A3 receptor binding affinity; type: protein assay
Adenosine receptor A1 = target: T1, Adenosine receptor A1 (Rattus norvegicus, UniProt P25099); experiment: Displacement of [3H]CHA from Adenosine A1 receptor in rat brain homogenates; type: tissue-based
T1 sequence (P25099 whole entry): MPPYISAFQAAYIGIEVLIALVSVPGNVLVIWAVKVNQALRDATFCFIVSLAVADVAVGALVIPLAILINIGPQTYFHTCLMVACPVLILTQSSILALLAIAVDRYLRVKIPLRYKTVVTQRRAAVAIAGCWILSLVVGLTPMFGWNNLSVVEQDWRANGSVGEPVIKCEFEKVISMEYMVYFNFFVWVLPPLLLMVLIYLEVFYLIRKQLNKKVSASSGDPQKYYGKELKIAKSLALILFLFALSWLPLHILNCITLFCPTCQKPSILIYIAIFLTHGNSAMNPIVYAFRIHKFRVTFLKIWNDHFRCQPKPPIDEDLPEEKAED

Adenosine receptor A2a = Adenosine receptor A2a (Rattus norvegicus, UniProt P30543); experiment: Displacement of [3H]-CGS- 21680 from Adenosine A2A receptor in rat striatal homogenates
Adenosine receptor A2a, sequence (P30543 whole entry): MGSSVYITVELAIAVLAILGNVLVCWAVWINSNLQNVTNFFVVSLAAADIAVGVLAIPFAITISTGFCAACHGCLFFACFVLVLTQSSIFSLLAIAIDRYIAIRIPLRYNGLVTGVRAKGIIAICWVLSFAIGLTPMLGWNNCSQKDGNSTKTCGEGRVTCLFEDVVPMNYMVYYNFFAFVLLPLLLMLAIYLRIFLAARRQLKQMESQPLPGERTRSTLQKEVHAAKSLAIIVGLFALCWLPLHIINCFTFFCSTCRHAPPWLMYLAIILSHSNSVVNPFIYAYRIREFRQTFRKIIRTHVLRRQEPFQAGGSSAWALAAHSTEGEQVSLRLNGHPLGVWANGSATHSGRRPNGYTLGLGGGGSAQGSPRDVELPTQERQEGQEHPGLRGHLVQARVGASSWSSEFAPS
Outline: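 Rat striatal homogenates labelled with [3H]CGS 21680 for A2A; IC50 by probit analysis over at least six concentrations, Ki via Cheng-Prusoff using Kd 18.5 nM; n = 3-4, Ki ± SEM in nM.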

[2] = target: Adenosine receptors; A1 & A3 (Rattus norvegicus) (UniProt P25099+P28647); experiment: Selectivity, ratio between A1 receptor binding affinity / A3 receptor binding affinity; type: protein assay
Adenosine receptor A3 = target: T2, Adenosine receptor A3 (Rattus norvegicus, UniProt P28647); experiment: Displacement of [125I]AB-MECA from cloned rat Adenosine A3 receptor in stably transfected CHO cells; type: cell-based
T2 sequence (P28647 whole entry): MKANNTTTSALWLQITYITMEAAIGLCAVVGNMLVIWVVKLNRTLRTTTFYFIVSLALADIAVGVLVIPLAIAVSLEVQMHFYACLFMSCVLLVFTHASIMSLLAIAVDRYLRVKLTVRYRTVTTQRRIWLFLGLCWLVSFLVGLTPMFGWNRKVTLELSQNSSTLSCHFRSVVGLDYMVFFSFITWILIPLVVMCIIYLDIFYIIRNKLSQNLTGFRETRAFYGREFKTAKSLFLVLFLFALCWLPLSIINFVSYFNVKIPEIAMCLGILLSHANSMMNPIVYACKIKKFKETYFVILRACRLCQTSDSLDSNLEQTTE
Outline: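 Membranes from CHO cells stably expressing rat A3 receptor, labelled with [125I]AB-MECA; IC50 by probit analysis from at least six concentrations, converted to Ki by Cheng-Prusoff with Kd 1.48 nM; n = 3, Ki ± SEM in nM.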

Adenosine receptor A2a and A3 (Rattus norvegicus), sequence (P30543 whole entry, looked up, one chain of several): as the sequence (P30543 whole entry) above

Row | Structure (SMILES) | Selectivity [1] | Ki (Adenosine receptor A1) | Ki (Adenosine receptor A2a) | Selectivity [2] | Ki (Adenosine receptor A3)
1 | CCNC(=O)[C@H]1O[C@@H](n2cnc3c(NC(=O)Nc4ccccc4Cl)ncnc32)[C@H](O)[C@@H]1O | 180 | 111 nM | 1340 nM | 15 | 7.4 nM
2 | CNC(=O)[C@H]1O[C@@H](n2cnc3c(NC(=O)Nc4ccc(OC)cc4)ncnc32)[C@H](O)[C@@H]1O | 160 | 491 nM | 8750 nM | 8.8 | 56 nM
3 | CCNC(=O)[C@H]1O[C@@H](n2cnc3c(NC(=O)Nc4cccc(Cl)c4)ncnc32)[C@H](O)[C@@H]1O | 96 | 45 nM | 420 nM | 10 | 4.4 nM
4 | CCNC(=O)[C@H]1O[C@@H](n2cnc3c(NC(=O)Nc4ccccc4I)ncnc32)[C@H](O)[C@@H]1O | 14 | 179 nM | 440 nM | 5.6 | 32 nM
5 | CCNC(=O)[C@H]1O[C@@H](n2cnc3c(NC(=O)Nc4ccccc4C(F)(F)F)ncnc32)[C@H](O)[C@@H]1O | 190 | 384 nM | 10000 nM | 7.4 | 54 nM
6 | CCNC(=O)[C@H]1O[C@@H](n2cnc3c(NC(=O)Nc4ccc(OC)cc4)ncnc32)[C@H](O)[C@@H]1O | 510 | 33 nM | 3360 nM | 4.9 | 6.6 nM
7 | CCNC(=O)[C@H]1O[C@@H](n2cnc3c(NC(=O)Nc4ccc(C)cc4)ncnc32)[C@H](O)[C@@H]1O | 11 | 124 nM | 351 nM | 3.8 | 32.3 nM
8 | CNC(=O)[C@H]1O[C@@H](n2cnc3c(NC(=O)Nc4cccc(Cl)c4)ncnc32)[C@H](O)[C@@H]1O | 58 | 550 nM | 6700 nM | 4.8 | 115 nM
9 | CCNC(=O)[C@H]1O[C@@H](n2cnc3c(NC(=O)Nc4cccc(I)c4)ncnc32)[C@H](O)[C@@H]1O | 130 | – | 3940 nM | 0.5 | 30 nM
10 | CCNC(=O)[C@H]1O[C@@H](n2cnc3c(NC(=O)Nc4cccc(F)c4)ncnc32)[C@H](O)[C@@H]1O | 16 | 103 nM | 611 nM | 2.6 | 39 nM
11 | CCNC(=O)[C@H]1O[C@@H](n2cnc3c(NC(=O)Nc4ccccc4F)ncnc32)[C@H](O)[C@@H]1O | 15 | 77 nM | 528 nM | 2.2 | 34 nM
12 | CCNC(=O)[C@H]1O[C@@H](n2cnc3c(NC(=O)Nc4cccc(Br)c4)ncnc32)[C@H](O)[C@@H]1O | 1 | 252 nM | 286 nM | 0.9 | 275 nM
13 | CCNC(=O)[C@H]1OC(n2cnc3c(NC(=O)Nc4ccc(C(F)(F)F)cc4)ncnc32)[C@H](O)[C@@H]1O (some centres undefined) | 32 | 739 nM | 4830 nM | 4.9 | 150 nM
14 | CCNC(=O)[C@H]1OC(n2cnc3c(NC(=O)Nc4cccc(C(F)(F)F)c4)ncnc32)[C@H](O)[C@@H]1O (some centres undefined) | 30 | 700 nM | 2300 nM | 9.1 | 77 nM
15 | CCNC(=O)[C@H]1O[C@@H](n2cnc3c(NC(=O)Nc4ccc(I)cc4)ncnc32)[C@H](O)[C@@H]1O | 5.6 | 64 nM | 561 nM | 0.6 | 101 nM

Further compounds by falling Ki (Adenosine receptor A1), results first:

Row | Selectivity [1] | Ki (Adenosine receptor A1) | Ki (Adenosine receptor A2a) | Selectivity [2] | Ki (Adenosine receptor A3) | Structure (SMILES)
16 | 1.9 | 1440 nM | 3670 nM | 0.75 | 1930 nM | CCNC(=O)[C@H]1O[C@@H](n2cnc3c(NC(=O)NC(C)(C)C)ncnc32)[C@H](O)[C@@H]1O
17 | 9.4 | 448 nM | 3070 nM | 1.4 | 326 nM | CCCCCCCCNC(=O)Nc1ncnc2c1ncn2[C@@H]1O[C@H](C(=O)NCC)[C@@H](O)[C@H]1O
18 | 92 | 113 nM | 3860 nM | 2.7 | 42 nM | CCNC(=O)[C@H]1O[C@@H](n2cnc3c(NC(=O)Nc4cccc(OC)c4)ncnc32)[C@H](O)[C@@H]1O
19 | 140 | 110 nM | 5360 nM | 2.8 | 39 nM | CCNC(=O)[C@H]1O[C@@H](n2cnc3c(NC(=O)Nc4ccccc4)ncnc32)[C@H](O)[C@@H]1O
20 | 72 | 85 nM | 1380 nM | 4.4 | 19 nM | CCNC(=O)[C@H]1O[C@@H](n2cnc3c(NC(=O)Nc4ccc(F)cc4)ncnc32)[C@H](O)[C@@H]1O
21 | 38 | 73 nM | 1160 nM | 2.4 | 30 nM | CCNC(=O)[C@H]1O[C@@H](n2cnc3c(NC(=O)Nc4ccccc4OC)ncnc32)[C@H](O)[C@@H]1O
22 | 13 | 72 nM | 1490 nM | 0.6 | 114 nM | CCNC(=O)[C@H]1O[C@@H](n2cnc3c(NC(=O)Nc4ccc(Cl)cc4)ncnc32)[C@H](O)[C@@H]1O
